These results are taken from article PMC8530978 (Bioorganic chemistry, 2021).

For assay [1], the system named is NCI sixty human tumor cell line panel. As to the kind of experiment: NCI sixty human tumor cell line panel, single dose 10 μM. Particulars: Homo sapiens; for activity at 10 µM: read-out: Mean % growth at 10 μM. Type of assay: cell-based.
For assay [2], the system named is NCI 60 cancer cell lines. As to the kind of experiment: NCI dose response assay. The assay is classed as cell-based, human.
Assay [3] addresses HDAC1 (Homo sapiens, UniProt Q13547). The assay can be described thus: HDAC-Glo inhibitor testing with recombinant HDAC1. Type of assay: biochemical.
Assay [4] has as its target HDAC2 (Homo sapiens, UniProt Q92769). As to the kind of experiment: HDAC-Glo inhibitor testing with recombinant HDAC2. Type of assay: biochemical.
Assay [5] has as its target HDAC3 (Homo sapiens, UniProt O15379). The assay can be described thus: HDAC-Glo inhibitor testing with recombinant HDAC3. The assay is classed as biochemical.
For assay [6], the target named is T1, HDAC6 (Homo sapiens, UniProt Q9UBN7).
T1 sequence (Q9UBN7 1-1215): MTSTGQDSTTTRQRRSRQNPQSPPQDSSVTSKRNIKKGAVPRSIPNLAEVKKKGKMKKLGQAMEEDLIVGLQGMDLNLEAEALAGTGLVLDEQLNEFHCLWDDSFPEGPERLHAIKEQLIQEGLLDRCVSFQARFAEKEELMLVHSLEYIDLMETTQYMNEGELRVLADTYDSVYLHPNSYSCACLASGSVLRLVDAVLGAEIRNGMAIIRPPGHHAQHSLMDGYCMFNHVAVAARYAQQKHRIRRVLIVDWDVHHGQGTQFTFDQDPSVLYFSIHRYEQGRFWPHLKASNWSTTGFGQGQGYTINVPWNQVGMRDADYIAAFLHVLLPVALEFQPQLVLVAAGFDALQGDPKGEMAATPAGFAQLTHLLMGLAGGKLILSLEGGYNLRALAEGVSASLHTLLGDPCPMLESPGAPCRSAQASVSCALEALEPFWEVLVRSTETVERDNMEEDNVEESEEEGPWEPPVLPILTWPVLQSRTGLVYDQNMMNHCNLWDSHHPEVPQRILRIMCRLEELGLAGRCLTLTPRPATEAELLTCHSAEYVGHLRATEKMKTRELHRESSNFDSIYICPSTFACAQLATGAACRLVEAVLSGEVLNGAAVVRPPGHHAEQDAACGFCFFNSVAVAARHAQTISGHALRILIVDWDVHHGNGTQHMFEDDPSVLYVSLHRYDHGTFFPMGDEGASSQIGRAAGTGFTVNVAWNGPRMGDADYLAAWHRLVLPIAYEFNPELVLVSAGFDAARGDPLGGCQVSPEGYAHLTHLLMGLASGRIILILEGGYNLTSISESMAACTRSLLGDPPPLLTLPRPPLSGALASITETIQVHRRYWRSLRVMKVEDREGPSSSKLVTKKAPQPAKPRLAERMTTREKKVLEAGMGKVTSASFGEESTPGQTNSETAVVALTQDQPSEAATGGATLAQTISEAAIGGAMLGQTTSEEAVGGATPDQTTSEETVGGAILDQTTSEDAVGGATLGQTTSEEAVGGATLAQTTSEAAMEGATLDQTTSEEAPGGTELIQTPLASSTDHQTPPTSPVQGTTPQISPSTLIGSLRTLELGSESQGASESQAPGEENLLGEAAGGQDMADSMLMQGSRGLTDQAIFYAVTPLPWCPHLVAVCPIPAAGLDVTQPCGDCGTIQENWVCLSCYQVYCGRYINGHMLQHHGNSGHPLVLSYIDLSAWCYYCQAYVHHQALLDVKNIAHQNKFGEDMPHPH
As to the kind of experiment: HDAC-Glo inhibitor testing with recombinant HDAC6. Type of assay: biochemical.

The target of assay [7] is T2, HDAC8 (Homo sapiens, UniProt Q9BY41).
T2 sequence (Q9BY41 1-377): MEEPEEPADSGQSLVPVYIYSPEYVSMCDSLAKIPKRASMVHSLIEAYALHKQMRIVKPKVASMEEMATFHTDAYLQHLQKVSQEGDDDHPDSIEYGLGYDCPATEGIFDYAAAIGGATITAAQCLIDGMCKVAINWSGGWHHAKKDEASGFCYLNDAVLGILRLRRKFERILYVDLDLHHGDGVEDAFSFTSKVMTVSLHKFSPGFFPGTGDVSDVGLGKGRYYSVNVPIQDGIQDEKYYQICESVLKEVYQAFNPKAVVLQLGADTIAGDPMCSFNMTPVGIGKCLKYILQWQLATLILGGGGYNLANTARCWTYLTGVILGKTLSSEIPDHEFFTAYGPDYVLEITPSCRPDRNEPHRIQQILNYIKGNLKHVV
As to the kind of experiment: HDAC-Glo inhibitor testing with recombinant HDAC8. As to conditions: for remaining activity at 100 µM: read-out: HDAC8 activity remaining. The assay is classed as biochemical.

Assay [8] concerns HCT 116 cells. The assay can be described thus: MTS reduction assay, antiproliferative activity on HCT 116. As to conditions: Homo sapiens, HCT-116, 96 h. The assay is classed as cell-based. Put shortly: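 HCT116 cells grown in McCoy's 5A with 10% FBS (37 °C, 5% CO2), seeded at 3 × 10^3/well in triplicate and left to adhere overnight. Exposed to test compound at 0.01–100 μM, or DMSO, for 96 h. MTS reagent added for 2 h at 37 °C; absorbance read at 490 nm. Curves of log(concentration) vs response fitted with a variable Hill slope.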
On the technique in general: Tetrazolium dyes change colour on reduction, which living cells bring about.

For assay [9], the system named is histone H3 acetylation and tubulin acetylation in HCT116 cells. The assay can be described thus: Western blot of histone H3 and tubulin acetylation in HCT116 cells. Type of assay: cell-based, human. As to conditions: HCT116, 24 h, IPEs up to highest concentration 25 μM. Put shortly:
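HCT116 cells (2 × 10^6 per T-25 flask) adhered overnight, then given test compound at 1, 10 or 25 μM, or DMSO, for 24 h. Lysed in RIPA; protein measured by BCA. Acetyl-histone H3 and acetyl-tubulin immunoblotted, detected with fluorescent secondary antibodies on an Odyssey scanner.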
(Immunoblotting shows a protein as a band on a membrane.)

Assay [10] deals with mitotic spindle of HeLaM cells. Type of assay: cell-based. As to conditions: compound 10 μM + MG132 + ZM447439 (DMSO+MG132+ZM447439 3%).
For assay [11], the target named is tubulin heterodimers, purified from porcine brain (Sus scrofa, UniProt P02554). As to the kind of experiment: Turbidity-based tubulin polymerization assay. The assay is classed as biochemical. As to conditions: 10 μM compound, 37 °C, exponential phase (DMSO 10 mOD/min).
Chain of tubulin heterodimers, purified from porcine brain (P02554 whole entry): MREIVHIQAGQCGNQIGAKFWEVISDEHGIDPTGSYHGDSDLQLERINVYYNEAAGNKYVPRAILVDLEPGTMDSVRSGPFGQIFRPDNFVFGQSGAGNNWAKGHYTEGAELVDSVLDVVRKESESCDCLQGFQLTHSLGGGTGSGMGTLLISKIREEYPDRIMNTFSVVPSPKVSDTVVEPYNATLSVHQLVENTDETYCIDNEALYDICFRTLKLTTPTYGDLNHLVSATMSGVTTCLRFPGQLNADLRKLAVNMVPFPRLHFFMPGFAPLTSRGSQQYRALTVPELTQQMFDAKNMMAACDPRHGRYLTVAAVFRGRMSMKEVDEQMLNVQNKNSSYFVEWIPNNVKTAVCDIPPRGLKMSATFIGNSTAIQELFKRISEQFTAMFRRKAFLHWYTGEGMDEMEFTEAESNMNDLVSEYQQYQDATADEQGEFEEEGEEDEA
Chain of tubulin heterodimers, purified from porcine brain (P02550 whole entry partner): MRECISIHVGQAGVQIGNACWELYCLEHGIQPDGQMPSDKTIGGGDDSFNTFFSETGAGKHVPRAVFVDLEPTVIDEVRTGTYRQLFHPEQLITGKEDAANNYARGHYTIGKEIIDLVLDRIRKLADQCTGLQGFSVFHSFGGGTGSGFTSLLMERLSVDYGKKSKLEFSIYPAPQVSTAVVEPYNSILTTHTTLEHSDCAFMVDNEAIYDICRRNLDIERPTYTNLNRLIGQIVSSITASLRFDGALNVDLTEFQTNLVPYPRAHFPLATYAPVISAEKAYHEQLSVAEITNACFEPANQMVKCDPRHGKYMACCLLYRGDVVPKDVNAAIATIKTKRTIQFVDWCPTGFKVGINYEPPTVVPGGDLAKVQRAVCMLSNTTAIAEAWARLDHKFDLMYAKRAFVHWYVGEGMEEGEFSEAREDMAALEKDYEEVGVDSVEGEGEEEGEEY
The test system of assay [12] is HeLaM cells. As to the kind of experiment: Flow cytometry cell cycle analysis. The assay is classed as cell-based. Put shortly: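 5 × 10^5 HeLaM cells plated, treated next day with test compound or DMSO for 24, 48 or 72 h. All cells (floating and attached) collected and fixed in 70% ethanol (final). […] 10 μg/ml, 30 min, 37 °C, then propidium iodide in PBS + 2% FBS. SubG1 gated; subG1 excluded before modeling live-cell cycle distribution.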

Chain of HDAC2 (Q92769 whole entry): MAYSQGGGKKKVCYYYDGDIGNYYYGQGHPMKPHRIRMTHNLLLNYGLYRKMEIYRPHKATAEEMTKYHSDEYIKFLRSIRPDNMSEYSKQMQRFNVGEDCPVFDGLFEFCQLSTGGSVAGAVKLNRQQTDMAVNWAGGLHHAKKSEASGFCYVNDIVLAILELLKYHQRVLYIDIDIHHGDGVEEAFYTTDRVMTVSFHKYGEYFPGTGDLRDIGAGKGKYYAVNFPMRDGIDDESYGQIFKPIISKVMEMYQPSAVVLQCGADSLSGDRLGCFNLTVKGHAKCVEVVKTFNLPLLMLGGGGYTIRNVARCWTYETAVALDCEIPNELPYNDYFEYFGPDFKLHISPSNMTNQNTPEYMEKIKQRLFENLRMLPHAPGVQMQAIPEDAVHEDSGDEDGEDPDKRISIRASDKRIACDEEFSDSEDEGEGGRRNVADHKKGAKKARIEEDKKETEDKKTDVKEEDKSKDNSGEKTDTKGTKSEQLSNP
Chain of HDAC3 (O15379 whole entry): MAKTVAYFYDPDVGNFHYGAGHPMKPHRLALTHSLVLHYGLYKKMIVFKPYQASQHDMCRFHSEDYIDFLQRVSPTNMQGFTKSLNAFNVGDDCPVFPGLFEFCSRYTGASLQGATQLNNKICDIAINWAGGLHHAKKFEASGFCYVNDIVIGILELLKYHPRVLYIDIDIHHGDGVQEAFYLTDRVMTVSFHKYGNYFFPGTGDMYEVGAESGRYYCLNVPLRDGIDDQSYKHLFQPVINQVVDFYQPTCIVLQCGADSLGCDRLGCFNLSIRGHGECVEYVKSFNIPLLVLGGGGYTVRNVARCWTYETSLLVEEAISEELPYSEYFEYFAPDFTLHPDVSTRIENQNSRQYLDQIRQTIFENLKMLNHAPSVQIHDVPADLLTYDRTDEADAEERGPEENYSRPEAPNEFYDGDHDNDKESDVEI
Chain of HDAC3 (Q9Y618 395-489 partner limits assumed): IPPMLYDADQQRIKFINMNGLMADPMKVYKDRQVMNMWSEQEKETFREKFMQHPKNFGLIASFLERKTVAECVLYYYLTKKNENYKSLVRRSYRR
Chain of HDAC1 (Q13547 whole entry): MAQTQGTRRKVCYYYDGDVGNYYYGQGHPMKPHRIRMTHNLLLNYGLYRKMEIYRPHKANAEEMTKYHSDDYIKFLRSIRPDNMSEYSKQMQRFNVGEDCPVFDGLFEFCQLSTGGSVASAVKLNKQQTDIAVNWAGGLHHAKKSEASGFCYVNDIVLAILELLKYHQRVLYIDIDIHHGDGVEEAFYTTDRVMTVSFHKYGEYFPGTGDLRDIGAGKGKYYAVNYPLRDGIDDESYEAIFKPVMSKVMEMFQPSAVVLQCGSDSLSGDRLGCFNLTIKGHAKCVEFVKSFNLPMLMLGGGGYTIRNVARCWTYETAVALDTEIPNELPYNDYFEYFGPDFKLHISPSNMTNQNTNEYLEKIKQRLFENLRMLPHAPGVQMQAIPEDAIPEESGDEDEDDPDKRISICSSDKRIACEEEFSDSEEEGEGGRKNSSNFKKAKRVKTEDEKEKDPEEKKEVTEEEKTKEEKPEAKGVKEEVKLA

Regarding `O=C(Cc1ccc(/C=C/C(=O)c2ncc[nH]2)cc1)Nc1ccc(Br)cc1` [IPE-9, (E)-2-(-4(3-(1H-imidazol-2-yl)-3-oxoprop-1-en-1-yl)phenyl)-N-(4-bromophenyl)acetamide], in assay [1], the activity at 10 µM amounted to 17.9%. In assay [2], the “GI50, all but two of the cell lines each in the leukemia and colon cancer panels” value was “sub-micromolar”.
Usually IC50 stands for the concentration needed to halve the response being measured. In general, remaining activity refers to the share of the control activity or signal that is left under treatment. For the compound `Cn1ccnc1C(=O)/C=C/c1ccc(CC(=O)Nc2cc(C(F)(F)F)cc(C(F)(F)F)c2)cc1` [IPE-26, (E)-N-(3,5-bis(trifluoromethyl)phenyl)-2-(4-(3-(1-methyl-1H-imidazol-2-yl)-3-oxoprop-1-en-1-yl)phenyl)acetamide], the activity at 10 µM in assay [1] is 69%. The IC50 in assay [3] is above 200 µM; in assay [4], above 100 µM; in assay [5], above 200 µM; in [6], above 100 µM; in assay [7], 15 ± 1 µM. The remaining activity at 100 µM in [7] lay within 20 to 60%.
As a reminder, the GI50 is the concentration giving 50% growth inhibition. A higher GI50 goes with less potent growth inhibition. As for `Cn1ccnc1C(=O)/C=C/c1ccc(CC(=O)Nc2ccccc2)cc1` [IPE-16, (E)-2-(4-(3-(1-Methyl-1H-imidazol-2-yl)-3-oxoprop-1-en-1-yl)phenyl)-N-phenylacetamide], the activity at 10 µM in [1] amounted to 15.9%. The compound also registered a GI50 in assay [8] of 5.91 µM. Besides, the “global histone H3 acetylation and tubulin acetylation” value in assay [9] is “no increase in global histone acetylation or tubulin acetylation”. Besides, the spindle collapse result in assay [10] is listed as “phenotype was reproduced”.
For the compound `C#Cc1ccc(NC(=O)Cc2ccc(/C=C/C(=O)c3nccn3C)cc2)cc1` [IPE-27, (E)-N-(4-Ethynylphenyl)-2-(4-(3-(1-methyl-1H-imidazol-2-yl)-3-oxoprop-1-en-1-yl)phenyl)acetamide], the activity at 10 µM in [1] was 53.5%. The IC50 in assay [3] was above 100 µM; in assay [4] it was above 100 µM; in [5] it was above 100 µM; in assay [6], above 100 µM; in assay [7], 12 ± 1 µM. In assay [7], the remaining activity at 100 µM was 20 to 60%.
Regarding `Cn1ccnc1C(=O)/C=C/c1ccc(CC(=O)Nc2cc(F)c(F)c(F)c2)cc1` [IPE-24, (E)-2-(4-(3-(1-methyl-1H-imidazol-2-yl)-3-oxoprop-1-en-1-yl)phenyl)-N-(3,4,5-trifluorophenyl)acetamide], in assay [1], the activity at 10 µM worked out at 22.7%. Also, the IC50 in assay [3] is above 200 µM; in assay [4], above 200 µM; in assay [5] it was above 200 µM; in [6], above 200 µM; in [7] it was 13 ± 1 µM. Besides, the remaining activity at 100 µM in assay [7] was 20 to 60%. Besides, the “GI50, all leukemia cell lines” value in assay [2] was “upper nanomolar”.
`CC(=O)O[C@H]1C(=O)[C@@]2(C)[C@H]([C@H](OC(=O)c3ccccc3)[C@]3(O)C[C@H](OC(=O)[C@H](O)[C@@H](NC(=O)c4ccccc4)c4ccccc4)C(C)=C1C3(C)C)[C@]1(OC(C)=O)CO[C@@H]1C[C@@H]2O` [Taxol, reference compound]: in assay [11], the “Vmax of tubulin polymerization” value is recorded as “higher Vmax than DMSO”.
Consider `Nc1ccccc1NC(=O)c1ccc(CNC(=O)OCc2cccnc2)cc1` [MS275, reference compound], for which the “global histone H3 acetylation and tubulin acetylation” value in assay [9] is recorded as “dramatically increased”.
As for `Cc1ccc(NC(=O)Cc2ccc(/C=C/C(=O)c3ncc[nH]3)cc2)cc1` [IPE-3, (E)-2-(4-(3-(1H-Imidazol-2-yl)-3-oxoprop-1-en-1-yl)phenyl)-N-(p-tolyl)acetamide], the activity at 10 µM in [1] turned out to be 41.3%. Further, in assay [8], the concentration for 50% growth inhibition (GI50) is 6.85 µM.
In the case of `Cn1ccnc1C(=O)/C=C/c1ccc(CC(=O)Nc2c(F)c(F)c(F)c(F)c2F)cc1` [IPE-25, (E)-2-(4-(3-(1-methyl-1H-imidazol-2-yl)-3-oxoprop-1-en-1-yl)phenyl)-N-(perfluorophenyl)acetamide], the activity at 10 µM in [1] came out at 61.4%. Also, the IC50 in assay [3] was 12 ± 1 µM; in assay [4], 8.9 ± 0.6 µM; in assay [5] it was 16 ± 1 µM; in assay [6], 8.6 ± 4.9 µM; in assay [7], 9 ± 0.5 µM.
In the case of `Cn1ccnc1C(=O)/C=C/c1ccc(CC(=O)Nc2ccc(Br)cc2)cc1` [IPE-18, (E)-N-(4-Bromophenyl)-2-(4-(3-(1-methyl-1H-imidazol-2-yl)-3-oxoprop-1-en-1-yl)phenyl)acetamide], the activity at 10 µM in assay [1] was 19.9%. For the same compound, the IC50 in assay [3], in assay [4], in [5], in assay [6] and in assay [7] was above 100 µM in each case.
Take `O=C(CCCCCCC(=O)Nc1ccccc1)NO` [SAHA, reference compound]: in assay [9], the “global histone H3 acetylation and tubulin acetylation” value was “dramatically increased”. The “cells in G2/M” value in assay [12] (48 hours, subG1 excluded (DMSO 10%)) was 8.2%. In assay [12] (72 hr post treatment (DMSO 14%)), this compound had a subG1 population of 37%. Also, the spindle collapse entry in [10] is on record as “did not produce the same aberrant spindle”.
The term inhibition denotes how much of the control response was suppressed. For `Cn1ccnc1C(=O)/C=C/c1ccc(CC(=O)Nc2ccc(S(F)(F)(F)(F)F)cc2)cc1` [IPE-22, (E)-2-(4-(3-(1-Methyl-1H-imidazol-2-yl)-3-oxoprop-1-en-1-yl)phenyl)-N-(4-(pentafluoro-λ^6-sulfanyl)phenyl)acetamide], the activity at 10 µM in [1] was -18.8%. For the same compound, the inhibition at 10 µM in [1] (read-out: growth inhibition at 10 μM) was 100%. In addition, the IC50 in [3] was above 200 µM; in assay [4] it was above 200 µM; in assay [5], above 200 µM; in assay [6], above 200 µM; in assay [7], 3 ± 0.2 µM. Further, the “fold selectivity for HDAC8 compared to the other isoforms” value in assay [7] (from IC50 values, other isoforms >200 μM) was at least 67 fold. In [7], the remaining activity at 100 µM lay in the range of 20 to 60%. Besides, the “GI50, all leukemia cell lines” value in [2] was “upper nanomolar”. For the same compound, in assay [10], the spindle collapse result is on record as “phenotype was reproduced”.
For `Cn1ccnc1C(=O)/C=C/c1ccc(CC(=O)Nc2ccc(F)cc2)cc1` [IPE-19, (E)-N-(4-Fluorophenyl)-2-(4-(3-(1-methyl-1H-imidazol-2-yl)-3-oxoprop-1-en-1-yl)phenyl)acetamide], the activity at 10 µM in assay [1] came out at 33.1%. Also, in assay [8], halving of growth (GI50) required 6.56 µM. For the same compound, the “global histone H3 acetylation and tubulin acetylation” value in assay [9] is “no increase in global histone acetylation or tubulin acetylation”.
